Results on one compound are retold here after ChEMBL document CHEMBL4811251 (Eur J Med Chem, 2021).

The subject of data set [1] is MV4-11. Description: Induction of apoptosis in human MV4-11 cells assessed as viable cells at 10 uM after 72 hrs by Annexin V FITC/PI staining based flow cytometry analysis (reference value: 93.63%). The data set is classed as functional. Conditions: read-out: Activity.
The target in data set [2] is T1, Receptor-type tyrosine-protein kinase FLT3 (Homo sapiens, UniProt P36888).
T1 sequence (P36888 whole entry): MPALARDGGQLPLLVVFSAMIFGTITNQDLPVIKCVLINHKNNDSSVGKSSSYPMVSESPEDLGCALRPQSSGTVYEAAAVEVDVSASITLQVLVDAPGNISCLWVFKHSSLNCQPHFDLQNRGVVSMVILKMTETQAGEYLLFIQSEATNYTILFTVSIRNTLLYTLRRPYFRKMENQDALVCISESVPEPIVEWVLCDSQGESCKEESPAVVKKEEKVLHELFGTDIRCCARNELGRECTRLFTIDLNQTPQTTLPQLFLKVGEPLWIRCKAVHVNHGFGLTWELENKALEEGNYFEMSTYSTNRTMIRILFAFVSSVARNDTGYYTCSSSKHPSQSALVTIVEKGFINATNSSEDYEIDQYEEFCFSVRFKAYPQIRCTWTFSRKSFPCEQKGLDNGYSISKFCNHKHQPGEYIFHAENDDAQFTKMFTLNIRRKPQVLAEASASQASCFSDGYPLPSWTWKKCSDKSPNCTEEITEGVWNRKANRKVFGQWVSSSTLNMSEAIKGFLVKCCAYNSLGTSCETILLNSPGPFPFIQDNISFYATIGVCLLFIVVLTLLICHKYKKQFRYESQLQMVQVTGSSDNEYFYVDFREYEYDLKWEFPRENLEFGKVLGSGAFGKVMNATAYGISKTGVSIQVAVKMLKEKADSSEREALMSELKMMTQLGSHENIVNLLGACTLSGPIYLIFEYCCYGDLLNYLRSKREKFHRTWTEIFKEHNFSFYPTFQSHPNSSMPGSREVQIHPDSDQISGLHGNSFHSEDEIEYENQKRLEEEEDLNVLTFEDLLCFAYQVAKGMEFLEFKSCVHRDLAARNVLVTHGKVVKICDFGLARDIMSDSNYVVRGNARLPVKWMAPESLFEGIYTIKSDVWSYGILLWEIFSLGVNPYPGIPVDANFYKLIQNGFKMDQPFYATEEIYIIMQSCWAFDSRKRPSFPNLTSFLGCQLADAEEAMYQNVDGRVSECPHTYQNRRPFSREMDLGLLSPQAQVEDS
In words: Inhibition of human FLT3 using EAIYAAPFAKKK as substrate incubated for 40 mins in presence of [gamma-33ATP] by scintillation counting based radiometry assay.

The test system of data set [3] is MV4-11. In words: Induction of cell cylce arrest in human MV4-11 cells assessed as accumulation of cells at S phase at 10 uM after 72 hrs by RNase A/propidium iodide staining based flow cytometry (reference value: 18.81%). The data set is classed as functional. In a few lines: (§1)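 MV4-11 cells were seeded at 8 × 10⁴, held overnight at 37 °C with 5% CO2, then treated 72 h at 3 or 10 µM against a DMSO diluent control. Pellets were fixed in 70% ethanol on ice for 15 min, then stained 1 h at room temperature with PI, 0.1 mg/mL RNase A and 0.05% Triton X-100. Sub-G1, G1, S and G2/M fractions were read by flow cytometry.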

In the next data set the target is CDK8/Cyclin C (Homo sapiens, UniProt P49336). Description: Inhibition of CDK8/Cyclin C (unknown origin) using RBER-CHKtide as substrate in presence of [33P]gammaATP incubated for 60 mins by microplate scintillation counter analysis.
Sequence of CDK8/Cyclin C (P49336 whole entry): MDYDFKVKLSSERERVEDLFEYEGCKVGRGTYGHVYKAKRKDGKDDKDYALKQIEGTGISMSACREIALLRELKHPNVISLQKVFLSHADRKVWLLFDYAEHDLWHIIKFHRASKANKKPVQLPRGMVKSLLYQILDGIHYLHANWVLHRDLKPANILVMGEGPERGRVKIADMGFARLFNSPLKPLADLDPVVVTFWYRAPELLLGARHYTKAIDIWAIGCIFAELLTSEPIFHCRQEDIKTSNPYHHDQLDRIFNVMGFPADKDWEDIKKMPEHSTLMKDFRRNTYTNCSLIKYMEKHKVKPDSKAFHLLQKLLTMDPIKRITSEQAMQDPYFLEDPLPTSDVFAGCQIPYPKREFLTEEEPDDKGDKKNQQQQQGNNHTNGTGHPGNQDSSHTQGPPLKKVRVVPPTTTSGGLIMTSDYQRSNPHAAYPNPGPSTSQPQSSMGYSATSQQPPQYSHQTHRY
Sequence of CDK8/Cyclin C (P24863 whole entry, further chain): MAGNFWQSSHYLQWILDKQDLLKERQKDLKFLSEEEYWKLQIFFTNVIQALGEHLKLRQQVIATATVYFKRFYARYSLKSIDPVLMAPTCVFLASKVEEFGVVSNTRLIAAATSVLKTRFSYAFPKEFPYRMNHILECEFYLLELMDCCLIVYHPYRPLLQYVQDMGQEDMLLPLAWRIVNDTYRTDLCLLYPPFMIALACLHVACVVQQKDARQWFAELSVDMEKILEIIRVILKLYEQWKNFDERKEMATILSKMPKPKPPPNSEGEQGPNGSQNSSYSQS
The target of data set [4] is Glycogen synthase kinase-3 alpha (Homo sapiens) (UniProt P49840). In words: Inhibition of GSK3alpha (unknown origin) assessed as residual activity at 1 uM relative to control.
Sequence of Glycogen synthase kinase-3 alpha (Homo sapiens) (P49840 2-483 limits assumed): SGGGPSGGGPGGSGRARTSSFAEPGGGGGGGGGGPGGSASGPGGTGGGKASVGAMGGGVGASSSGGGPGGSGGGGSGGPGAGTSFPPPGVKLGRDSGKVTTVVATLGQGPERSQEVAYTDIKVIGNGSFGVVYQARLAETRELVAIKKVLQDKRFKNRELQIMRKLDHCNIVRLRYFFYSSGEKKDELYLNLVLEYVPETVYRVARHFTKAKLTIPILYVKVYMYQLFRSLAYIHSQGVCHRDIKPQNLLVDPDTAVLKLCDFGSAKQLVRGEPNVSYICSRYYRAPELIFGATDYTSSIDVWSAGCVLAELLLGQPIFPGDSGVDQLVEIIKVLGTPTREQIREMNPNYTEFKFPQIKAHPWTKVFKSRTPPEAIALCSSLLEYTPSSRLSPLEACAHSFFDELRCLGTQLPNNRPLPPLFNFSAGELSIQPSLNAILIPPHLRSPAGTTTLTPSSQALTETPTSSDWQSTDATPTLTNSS
The next data set concerns MDA-MB-468. Description: Antiproliferative activity against human MDA-MB-468 cells assessed as growth inhibition incubated for 72 hrs by MTT assay. The data set is classed as functional. (In general: Formazan colour is commonly taken as a measure of viable cells.)
Data set [5] concerns MV4-11. In words: Induction of cell cylce arrest in human MV4-11 cells assessed as accumulation of cells at sub G1 phase at 10 uM after 72 hrs by RNase A/propidium iodide staining based flow cytometry (reference value: 1.58%). The format is functional. In a few lines:
as §1

For data set [6], the target named is T2, Leucine-rich repeat serine/threonine-protein kinase 2 (Homo sapiens, UniProt Q5S007). In words: Inhibition of human LRRK2 using RLGRDKYKTLRQIRQ as substrate after 40 mins in presence of [gamma-33ATP] by scintillation counting based radiometry assay.
T2 sequence (Q5S007 whole entry): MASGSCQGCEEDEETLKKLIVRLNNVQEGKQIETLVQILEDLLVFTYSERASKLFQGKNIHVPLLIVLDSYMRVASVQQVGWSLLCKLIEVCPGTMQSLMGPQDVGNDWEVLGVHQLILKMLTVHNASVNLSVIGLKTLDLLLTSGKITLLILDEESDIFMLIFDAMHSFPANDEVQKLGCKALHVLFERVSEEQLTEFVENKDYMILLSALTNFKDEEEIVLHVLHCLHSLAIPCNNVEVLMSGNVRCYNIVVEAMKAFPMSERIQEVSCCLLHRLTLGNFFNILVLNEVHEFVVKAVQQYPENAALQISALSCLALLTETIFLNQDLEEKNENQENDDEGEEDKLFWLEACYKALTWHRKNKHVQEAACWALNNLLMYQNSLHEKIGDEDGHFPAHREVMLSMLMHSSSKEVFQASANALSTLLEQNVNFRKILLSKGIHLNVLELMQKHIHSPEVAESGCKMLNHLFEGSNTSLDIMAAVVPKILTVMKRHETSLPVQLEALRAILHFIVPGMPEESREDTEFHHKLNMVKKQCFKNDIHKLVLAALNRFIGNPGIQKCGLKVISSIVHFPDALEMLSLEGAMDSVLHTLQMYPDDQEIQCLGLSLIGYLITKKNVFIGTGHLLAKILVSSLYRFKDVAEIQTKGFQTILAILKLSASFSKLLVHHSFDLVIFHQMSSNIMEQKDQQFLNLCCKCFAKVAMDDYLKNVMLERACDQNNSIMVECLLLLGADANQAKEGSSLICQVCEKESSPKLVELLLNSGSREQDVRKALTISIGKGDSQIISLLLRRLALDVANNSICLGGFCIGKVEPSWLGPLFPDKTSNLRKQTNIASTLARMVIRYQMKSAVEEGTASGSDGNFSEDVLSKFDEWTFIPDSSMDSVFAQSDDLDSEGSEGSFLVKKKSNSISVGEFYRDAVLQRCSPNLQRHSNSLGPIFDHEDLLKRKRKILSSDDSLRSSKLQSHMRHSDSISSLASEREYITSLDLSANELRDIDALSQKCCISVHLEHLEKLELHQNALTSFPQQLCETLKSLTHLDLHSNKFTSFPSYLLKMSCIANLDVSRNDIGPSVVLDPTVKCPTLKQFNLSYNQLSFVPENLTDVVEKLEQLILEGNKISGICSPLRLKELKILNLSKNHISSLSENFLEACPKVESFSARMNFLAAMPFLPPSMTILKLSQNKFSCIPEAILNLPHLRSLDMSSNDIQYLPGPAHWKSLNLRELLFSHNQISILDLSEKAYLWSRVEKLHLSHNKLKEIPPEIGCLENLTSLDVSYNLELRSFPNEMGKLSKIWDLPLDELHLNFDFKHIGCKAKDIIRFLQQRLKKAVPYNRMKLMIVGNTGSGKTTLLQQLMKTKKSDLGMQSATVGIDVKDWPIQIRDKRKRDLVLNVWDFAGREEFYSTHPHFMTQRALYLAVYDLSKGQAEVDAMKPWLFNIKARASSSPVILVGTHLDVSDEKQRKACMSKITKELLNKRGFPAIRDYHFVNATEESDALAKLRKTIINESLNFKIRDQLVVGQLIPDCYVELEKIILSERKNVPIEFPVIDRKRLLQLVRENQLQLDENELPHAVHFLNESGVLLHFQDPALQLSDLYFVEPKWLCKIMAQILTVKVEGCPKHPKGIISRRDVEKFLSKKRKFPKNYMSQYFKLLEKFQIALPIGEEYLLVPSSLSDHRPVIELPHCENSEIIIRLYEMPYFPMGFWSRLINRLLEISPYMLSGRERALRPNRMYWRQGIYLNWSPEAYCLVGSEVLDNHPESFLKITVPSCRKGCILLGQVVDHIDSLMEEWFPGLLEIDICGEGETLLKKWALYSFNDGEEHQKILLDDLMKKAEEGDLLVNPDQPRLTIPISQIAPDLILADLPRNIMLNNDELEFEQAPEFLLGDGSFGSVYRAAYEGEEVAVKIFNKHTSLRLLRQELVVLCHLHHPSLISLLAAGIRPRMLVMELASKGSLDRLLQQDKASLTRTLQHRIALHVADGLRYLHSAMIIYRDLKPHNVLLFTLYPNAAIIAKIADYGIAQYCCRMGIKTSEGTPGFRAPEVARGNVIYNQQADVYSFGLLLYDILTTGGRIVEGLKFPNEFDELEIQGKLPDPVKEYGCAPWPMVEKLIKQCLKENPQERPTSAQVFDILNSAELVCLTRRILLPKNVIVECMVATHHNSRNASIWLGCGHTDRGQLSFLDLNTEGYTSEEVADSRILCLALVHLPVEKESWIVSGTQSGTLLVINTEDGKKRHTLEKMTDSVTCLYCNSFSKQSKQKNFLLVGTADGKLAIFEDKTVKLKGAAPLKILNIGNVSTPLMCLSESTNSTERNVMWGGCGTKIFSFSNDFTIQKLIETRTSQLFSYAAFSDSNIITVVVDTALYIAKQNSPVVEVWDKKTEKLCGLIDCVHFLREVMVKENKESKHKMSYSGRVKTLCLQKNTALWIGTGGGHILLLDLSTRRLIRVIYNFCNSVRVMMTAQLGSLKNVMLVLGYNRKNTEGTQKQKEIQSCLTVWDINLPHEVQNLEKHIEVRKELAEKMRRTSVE
A short description of data set [7]: Volume of distribution at steady state in BALB/c mouse at 2 mg/kg, iv measured upto 24 hrs by LC/MS/MS analysis. The data set is classed as ADME, organism-based. Particulars: in vivo, read-out: Vdss.
Data set [8] addresses T2, Leucine-rich repeat serine/threonine-protein kinase 2. Description: Inhibition of human LRRK2 at 1 uM using RLGRDKYKTLRQIRQ as substrate after 40 mins in presence of [gamma-33ATP] by scintillation counting based radiometry assay relative to control.
The subject of data set [9] is MV4-11. Description: Induction of apoptosis in human MV4-11 cells assessed as late apoptotic cells at 3 uM after 72 hrs by Annexin V FITC/PI staining based flow cytometry analysis (reference value: 3.41%). The data set is classed as functional. (In flow cytometry, cells or beads pass a laser one at a time.)
For another data set, the system named is MOLM-13. In words: Antiproliferative activity against human MOLM-13 cells assessed as growth inhibition incubated for 72 hrs by MTT assay. The format is functional.
For data set [10], the target named is Cyclin-dependent kinase 1/cyclin B1 (Homo sapiens) (UniProt P06493+P14635). Description: Inhibition of CDK1/Cyclin B (unknown origin) assessed as residual activity at 1 uM relative to control. The format is protein-complex assay.
Sequence of Cyclin-dependent kinase 1/cyclin B1 (Homo sapiens) (P06493 whole entry, looked up): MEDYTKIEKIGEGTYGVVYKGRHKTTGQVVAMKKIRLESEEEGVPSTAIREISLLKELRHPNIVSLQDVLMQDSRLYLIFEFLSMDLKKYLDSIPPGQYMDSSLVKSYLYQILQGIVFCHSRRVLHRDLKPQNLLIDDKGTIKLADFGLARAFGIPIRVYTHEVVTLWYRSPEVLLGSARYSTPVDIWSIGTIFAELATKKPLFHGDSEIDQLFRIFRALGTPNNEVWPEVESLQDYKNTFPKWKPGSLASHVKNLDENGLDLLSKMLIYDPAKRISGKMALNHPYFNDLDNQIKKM
Sequence of Cyclin-dependent kinase 1/cyclin B1 (Homo sapiens) (P14635 whole entry, looked up): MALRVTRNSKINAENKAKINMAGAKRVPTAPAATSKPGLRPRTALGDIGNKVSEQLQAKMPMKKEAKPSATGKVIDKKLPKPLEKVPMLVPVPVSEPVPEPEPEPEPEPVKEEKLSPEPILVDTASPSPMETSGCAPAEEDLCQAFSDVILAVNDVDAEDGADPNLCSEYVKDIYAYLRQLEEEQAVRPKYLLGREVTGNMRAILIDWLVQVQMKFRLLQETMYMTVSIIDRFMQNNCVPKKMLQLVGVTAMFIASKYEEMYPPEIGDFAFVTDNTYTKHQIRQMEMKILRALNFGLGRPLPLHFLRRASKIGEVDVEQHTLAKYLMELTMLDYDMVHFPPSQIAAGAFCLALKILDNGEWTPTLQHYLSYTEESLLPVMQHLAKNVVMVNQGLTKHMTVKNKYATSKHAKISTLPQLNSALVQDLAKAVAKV
The nature of data set [11]: Tmax in Sprague-Dawley rat at 5 mg/kg, iv measured upto 24 hrs by LC/MS/MS analysis. The data set is classed as ADME, organism-based. Particulars: in vivo.
In data set [12] the test system is MV4-11. In words: Induction of cell cylce arrest in human MV4-11 cells assessed as accumulation of cells at G1 phase at 3 uM after 72 hrs by RNase A/propidium iodide staining based flow cytometry (reference value: 64.41%). The data set is classed as functional. In a few lines:
as §1

Data set [13] concerns MV4-11. In words: Induction of apoptosis in human MV4-11 cells assessed as late apoptotic cells at 10 uM after 72 hrs by Annexin V FITC/PI staining based flow cytometry analysis (reference value: 3.41%). The data set is classed as functional.
For data set [14], the system named is MV4-11. In words: Antiproliferative activity against human MV4-11 cells assessed as growth inhibition after 72 hrs by resazurin assay. The data set is classed as functional. In a few lines: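 MV4-11 cells kept at 37 °C with 5% CO2 in ATCC-recommended medium plus 10% FBS. In-house resazurin viability assay after 72 h exposure. GI50 reported as mean ± standard deviation from at least two replicates.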

The test system of data set [15] is MV4-11. In words: Induction of apoptosis in human MV4-11 cells assessed as necrotic cells at 3 uM after 72 hrs by Annexin V FITC/PI staining based flow cytometry analysis (reference value: 0.23%). The data set is classed as functional.
Another data set concerns A2780. In words: Antiproliferative activity against human A2780 cells assessed as growth inhibition incubated for 72 hrs by MTT assay. The format is functional.

On to `Nc1ncc(-c2cc3ccccc3o2)c(N2CCC3(CCNC3=O)CC2)c1Cl`, for which, in the data set on MV4-11 [1], the viability at 10 µM stood at 83.4%. The Ki in data set [2] was 242 nM; at CDK8/Cyclin C, 9 nM; in data set [6] it was 51 nM. For the same compound, the Activity stood at 1.8% in the data set with MV4-11 [3]; 61% in [4]; 4.89% in the data set on MV4-11 [5]; 8.24% with MV4-11 [9]; 61% in data set [10]; 75.73% with MV4-11 [12]. The Activity in the data set with MV4-11 [13] amounted to 14.01%; with MV4-11 [15], 0.42%. Also, the GI50 worked out at 650 nM in the data set on MDA-MB-468, 5110 nM with MOLM-13, 600 nM in the data set on MV4-11 [14] and 5310 nM in the data set with A2780. Besides, the Vd in [7] is 1.24 L/kg. The inhibition in data set [8] is over 50%. The Tmax in [11] is 1.8 min.

A word on the Ki: it is a dissociation constant, usually derived from enzyme kinetics or from competition with a known ligand. A word on the GI50: it is the concentration giving 50% growth inhibition. For orientation: inhibition means how much of the control response was suppressed. In general, Tmax refers to the time from dosing to the highest level.
